# Assay results gathered from unrelated publications.
# Protocols differ between the studies behind these lines.
# Target: Serine/threonine-protein kinase PRP4 homolog (PRPF4B, Homo sapiens, UniProt Q13523)
Compound,test,setting,remaining binding [%]
c1cnn2ncc(-c3ccnc(N4CCC45COC5)n3)c2c1,binding,1 µM,84
C[C@@H]1CN(c2cc(-c3n[nH]c4ccc(OC5(C)CC5)cc34)ncn2)C[C@H](C)O1,"cell-free assay, competition with immobilised ligand",0.1 µM,83
N[C@H]1CCN(c2nccc(-c3cnn4ncccc34)n2)C1,binding,1 µM,82
FC(F)(F)c1ccc2c(c1)nc(-c1cccnc1)n2C1CC1,"cell-free assay, competition with immobilised ligand",1 µM,98
CC1CCCN1c1nccc(-c2cnn3ncccc23)n1 (stereo not shown),binding,1 µM,100
Cc1nccc(COC(=O)N2C[C@@H]3[C@@H](CNC(=O)c4ccc5[nH]nnc5c4)[C@@H]3C2)n1,"cell-free assay, competition with immobilised ligand",1 µM,95
C=CC(=O)N1CCC(C(=O)NCC(=O)N2CCN(c3nc(-c4cnc(N)nc4C(F)F)nc(N4CCOCC4)n3)CC2)CC1,"binding, competition with immobilised ligand",1 µM,100
CC(C)(O)c1cncc(-c2nc3ccc(F)cc3n2C2CC2)c1,"cell-free assay, competition with immobilised ligand",1 µM,58
Nc1ncc2c(n1)-c1c([nH]c3ccc(C#CC4CC4)cc13)CCCC2,"binding, competition with immobilised ligand",1 µM,80
Cc1cnn2ncc(-c3ccnc(N(C)C)n3)c2c1,binding,1 µM,94
O=C(c1ccc(Nc2ncc(Cl)c(-c3ccc(Cl)s3)n2)cc1)N1CCC(N2CCCC2)CC1,"binding, competition with immobilised ligand",1 µM,19
CS(=O)(=O)N1CCCC(NC(=O)[C@H](CCC2CCCCC2)NC(=O)c2ccc(CNc3ncnc4c3nnn4-c3ccccc3)cc2)C1 (stereo partly shown),"cell-free assay, competition with immobilised ligand",0.1 µM,60
CNC(=O)[C@@H]1CC[C@@H](n2c(-c3ccc4cnccc4c3)nc3ccc(C(=O)NCc4cccc(C(N)=O)c4)cc32)C1,"binding, competition with immobilised ligand",1 µM,100
COc1ncc2cc3ccccc3nc2c1C#N,"cell-free assay, competition with immobilised ligand",5 µM,100
Cc1noc([C@H]2C[C@@H](c3ccc(C(F)(F)F)cc3)CN(C(=O)N3CCS(=O)(=O)C3)C2)n1,"cell-free assay, competition with immobilised ligand",1 µM,72
O=C(NCCCN1CCOCC1)c1ccc(Nc2ncc(Cl)c(-c3ccc(Cl)s3)n2)cc1,"binding, competition with immobilised ligand",1 µM,22
COc1ccnn2ncc(-c3ccnc(N(C)C)n3)c12,binding,1 µM,69
FC(F)(F)Oc1cccc(-c2cnc3ccc(-c4ccncc4)nn23)c1,"cell-free assay, competition with immobilised ligand",5 µM,71
C[C@H]1CCN(c2nccc(-c3cnn4ncccc34)n2)C1,binding,1 µM,53
C[C@@H](c1ccc(-n2cnc3c(N)ncnc32)cc1)N1CCc2nn(C)c(Cc3ccccc3)c2C1=O,"binding, competition with immobilised ligand",0.1 µM,100
O=C(NCCCN1CCOCC1)c1ccc(Nc2nccc(-c3cc4ccccc4s3)n2)cc1,"binding, competition with immobilised ligand",1 µM,6.8
O=C(NCC1CCOCC1)c1n[nH]cc1NC(=O)c1c(F)cccc1F,"binding, competition with immobilised ligand",1 µM,100
